In ChEMBL document CHEMBL1159032, “Renal excretion of stevioside in rats” (J Nat Prod, 1992):

Experiments:
Rattus norvegicus [1] = assay: Effect on renal excretion in Wistar rat assessed as fractional sodium excretion at 16 mg/kg/hr, iv (RVb=0.60 %); format: functional, Kidney
[2] = Clearance in Wistar rat at 16 mg/kg/hr, iv; format: ADME, organism-based; design: route intravenous; conditions: in vivo
Summary of the method: (§1)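 Male Wistar rats (~345 g, fed, water ad lib) under ip sodium pentobarbital (30 mg/kg) on a heated table, tracheostomized. Stevioside (3% in isotonic Ringer's) was given as a priming dose plus sustained iv infusion via jugular vein. There were two 30-min periods, control then stevioside, with 10 rats per dose group. Carotid blood and timed bladder urine were collected.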

Rattus norvegicus [3] = assay: Effect on renal excretion in Wistar rat assessed as glucose clearance at 12 mg/kg/hr, iv (RVb=0 ml/min/kg); format: functional, Kidney; summary of the method: as §1
Rattus norvegicus [4] = assay: Effect on renal excretion in Wistar rat assessed as glomerular filtration rate at 4 mg/kg/hr, iv (RVb=1.41 %); format: functional, Kidney
Summary of the method: (§2)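 Anaesthetized (pentobarbital 30 mg/kg ip) male Wistar rats (~345 g), 10 per group, were studied over a 30-min control period then a 30-min stevioside priming-plus-iv infusion period. Ringer's containing 2% PAH and 10% inulin was infused at 0.03 ml/min. Urine flow from timed bladder collection was expressed as percent of GFR, with GFR taken as inulin clearance (anthrone assay).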

Rattus norvegicus [5] = assay: Effect on renal excretion in Wistar rat assessed as glucose clearance at 16 mg/kg/hr, iv (RVb=0 ml/min/kg); format: functional, Kidney; summary of the method: as §1
Rattus norvegicus [6] = assay: Effect on renal excretion in Wistar rat assessed as glomerular filtration rate at 8 mg/kg/hr, iv (RVb=1.47 %); format: functional, Kidney; summary of the method: as §2
Rattus norvegicus [7] = assay: Effect on renal excretion in Wistar rat assessed as inulin clearance at 4 mg/kg/hr, iv administered 30 mins after inulin infusion (RVb=6.66 ml/min/kg); format: functional, Kidney
[8] = Clearance in Wistar rat at 12 mg/kg/hr, iv; format: ADME, organism-based; design: route intravenous; conditions: in vivo; summary of the method: as §1
Rattus norvegicus [9] = assay: Effect on renal excretion in Wistar rat assessed as fractional sodium excretion at 8 mg/kg/hr, iv (RVb=0.58 %); format: functional, Kidney
Rattus norvegicus [10] = assay: Effect on renal excretion in Wistar rat assessed as inulin clearance at 8 mg/kg/hr, iv administered 30 mins after inulin infusion (RVb=6.33 ml/min/kg); format: functional, Kidney
Rattus norvegicus [11] = assay: Effect on renal excretion in Wistar rat assessed as fractional sodium excretion at 4 mg/kg/hr, iv (RVb=0.61 %); format: functional, Kidney
Rattus norvegicus [12] = assay: Effect on renal excretion in Wistar rat assessed as inulin clearance at 12 mg/kg/hr, iv administered 30 mins after inulin infusion (RVb=5.69 ml/min/kg); format: functional, Kidney
Rattus norvegicus [13] = assay: Effect on renal excretion in Wistar rat assessed as glomerular filtration rate at 4 mg/kg/hr, iv (RVb=1.39 %); format: functional, Kidney; conditions: in the assay text read “16 mg/kg/hr” for “4 mg/kg/hr”; summary of the method: as §2
Rattus norvegicus [14] = assay: Effect on renal excretion in Wistar rat assessed as glucose clearance at 8 mg/kg/hr, iv (RVb=0 ml/min/kg); format: functional, Kidney; summary of the method: as §1
Rattus norvegicus [15] = assay: Effect on renal excretion in Wistar rat assessed as p-aminohippuric acid clearance at 16 mg/kg/hr, iv administered 30 mins after p-aminohippuric acid infusion (RVb=16.70 ml/min/kg); format: functional, Kidney
Summary of the method: (§3)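 Pentobarbital-anaesthetized (30 mg/kg ip) male Wistar rats (~345 g), 10 per dose group, received a priming dose then a sustained jugular infusion of Ringer's with 2% PAH and 10% inulin at 0.03 ml/min. Clearance was measured over a 30-min control period, then a 30-min iv stevioside priming-plus-infusion period. PAH in carotid plasma and timed bladder urine was measured colorimetrically.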

Rattus norvegicus [16] = assay: Effect on renal excretion in Wistar rat assessed as fractional sodium excretion at 12 mg/kg/hr, iv (RVb=0.70 %); format: functional, Kidney
Rattus norvegicus [17] = assay: Effect on renal excretion in Wistar rat assessed as glucose clearance at 4 mg/kg/hr, iv (RVb=0 ml/min/kg); format: functional, Kidney; summary of the method: as §1
Rattus norvegicus [18] = assay: Effect on renal excretion in Wistar rat assessed as glomerular filtration rate at 12 mg/kg/hr, iv (RVb=1.87 %); format: functional, Kidney; summary of the method: as §2
[19] = Clearance in Wistar rat at 4 mg/kg/hr, iv; format: ADME, organism-based; design: route intravenous; conditions: in vivo; summary of the method: as §1
Rattus norvegicus [20] = assay: Effect on renal excretion in Wistar rat assessed as p-aminohippuric acid clearance at 8 mg/kg/hr, iv administered 30 mins after p-aminohippuric acid infusion (RVb=15.60 ml/min/kg); format: functional, Kidney; summary of the method: as §3
Rattus norvegicus [21] = assay: Effect on renal excretion in Wistar rat assessed as p-aminohippuric acid clearance at 12 mg/kg/hr, iv administered 30 mins after p-aminohippuric acid infusion (RVb=15.38 ml/min/kg); format: functional, Kidney; summary of the method: as §3
Rattus norvegicus [22] = assay: Effect on renal excretion in Wistar rat assessed as inulin clearance at 16 mg/kg/hr, iv administered 30 mins after inulin infusion (RVb=6.29 ml/min/kg); format: functional, Kidney
Rattus norvegicus [23] = assay: Effect on renal excretion in Wistar rat assessed as p-aminohippuric acid clearance at 4 mg/kg/hr, iv administered 30 mins after p-aminohippuric acid infusion (RVb=12.88 ml/min/kg); format: functional, Kidney; summary of the method: as §3
[24] = Clearance in Wistar rat at 8 mg/kg/hr, iv; format: ADME, organism-based; design: route intravenous; conditions: in vivo; summary of the method: as §1

C=C1C[C@@]23CC[C@H]4[C@@](C)(CCC[C@@]4(C)C(=O)O[C@@H]4O[C@H](CO)[C@@H](O)[C@H](O)[C@H]4O)[C@@H]2CC[C@]1(O[C@@H]1O[C@H](CO)[C@@H](O)[C@H](O)[C@H]1O[C@@H]1O[C@H](CO)[C@@H](O)[C@H](O)[C@H]1O)C3 [STEVIOSIDE]
Activity (Rattus norvegicus [1]): 1.55% | clearance [2]: 12.5 mL/min/kg | Activity (Rattus norvegicus [3]): 1.84 mL/min/kg | Activity (Rattus norvegicus [4]): 1.56% | Activity (Rattus norvegicus [5]): 2.38 mL/min/kg | Activity (Rattus norvegicus [6]): 2.19% | Activity (Rattus norvegicus [7]): 6.02 mL/min/kg | clearance [8]: 10.2 mL/min/kg | Activity (Rattus norvegicus [9]): 1.12% | Activity (Rattus norvegicus [10]): 6.51 mL/min/kg | Activity (Rattus norvegicus [11]): 0.79% | Activity (Rattus norvegicus [12]): 5.92 mL/min/kg | Activity (Rattus norvegicus [13]): 2.36% | Activity (Rattus norvegicus [14]): 1.33 mL/min/kg | Activity (Rattus norvegicus [15]): 33.4 mL/min/kg | Activity (Rattus norvegicus [16]): 1.53% | Activity (Rattus norvegicus [17]): 0 mL/min/kg | Activity (Rattus norvegicus [18]): 2.67% | clearance [19]: 7.21 mL/min/kg | Activity (Rattus norvegicus [20]): 19.2 mL/min/kg | Activity (Rattus norvegicus [21]): 28.3 mL/min/kg | Activity (Rattus norvegicus [22]): 6.3 mL/min/kg | Activity (Rattus norvegicus [23]): 12.7 mL/min/kg | clearance [24]: 9.63 mL/min/kg
